Legend:
[1] = test system: Vero; experiment: Cytotoxicity against african green monkey Vero cells; assay type: cell-based; conditions: Chlorocebus sabaeus
[2] = test system: Plasmodium vinckei petteri; experiment: Antiplasmodial activity Plasmodium vinckei petteri infected in CD mouse assessed as survival of infected mouse at 10 mg/kg/day, ip administered from day 0 to day 3 and measured on day 4 (reference value: 9.5 days); assay type: functional; conditions: route intraperitoneal
[3] = test system: Plasmodium vinckei petteri; experiment: Antiplasmodial activity Plasmodium vinckei petteri infected in CD mouse assessed as survival of infected mouse at 1 mg/kg/day, ip administered from day 0 to day 3 and measured on day 4 (reference value: 9.5 days); assay type: functional; conditions: route intraperitoneal
[4] = test system: Plasmodium vinckei petteri; experiment: Antiplasmodial activity Plasmodium vinckei petteri infected in CD mouse assessed as suppression of parasitaemia at 10 mg/kg/day, ip administered from day 0 to day 3 and measured on day 4 by Giemsa staining relative to control; assay type: functional; conditions: route intraperitoneal
Summary of the method: (§1)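 Female CD mice (mean weight 20 2 g) were infected on day 0 with 10⁶ P. vinckei petteri-infected red cells in RPMI. Groups of five received drug intraperitoneally daily from day 0 to 3. On day 4, parasitaemia was counted on Giemsa-stained smears (at least 5000 erythrocytes). Inhibition % = (control − treated)/control × 100, with RPMI-only mice as controls. ED₅₀ was taken as the dose giving 50% inhibition.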

[5] = test system: Plasmodium vinckei petteri; experiment: Antiplasmodial activity Plasmodium vinckei petteri infected in CD mouse assessed as suppression of parasitaemia at 1 mg/kg/day, ip administered from day 0 to day 3 and measured on day 4 by Giemsa staining relative to control; assay type: functional; conditions: route intraperitoneal; summary of the method: as §1
[6] = test system: Plasmodium vinckei petteri; experiment: Antiplasmodial activity Plasmodium vinckei petteri infected in ip dosed CD mouse assessed as suppression of parasitaemia administered from day 0 to day 3 and measured on day 4 by Giemsa staining; assay type: functional; summary of the method: as §1
[7] = test system: Plasmodium falciparum; experiment: Antiplasmodial activity against chloroquine-sensitive Plasmodium falciparum 3D7 assessed as [3H]hypoxanthine incorporation after 48 hrs; assay type: functional, organism-based
Summary of the method: (§2)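 P. falciparum was cultured per Trager–Jensen with modifications and synchronised by magnetic concentration plus 5% sorbitol lysis. Cultures, mostly at ring stage, were exposed to increasing drug dilutions in triplicate for 48 h. Growth was measured by [³H]-hypoxanthine incorporation to give IC₅₀. Values are means of two independent experiments run in triplicate.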

[8] = test system: Plasmodium falciparum; experiment: Antiplasmodial activity against chloroquine-resistant Plasmodium falciparum FcB1/Columbia assessed as [3H]hypoxanthine incorporation after 48 hrs; assay type: functional, organism-based; summary of the method: as §2
[9] = test system: Mus musculus; experiment: Toxicity in CD mouse infected with Plasmodium venckei petteri at 10 mg/kg/day, ip administered from day 0 to day 3; assay type: organism-based; parameters: route intraperitoneal; conditions: in vivo
Summary of the method: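 CD female mice infected with 10⁶ P. vinckei petteri-infected red cells were given drug ip daily on days 0–3 and observed for signs of acute toxicity. Survival was followed for 13 days post-infection.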

[10] = Selectivity ratio of IC50 for african green monkey Vero cells to IC50 for […] Plasmodium falciparum FcB1/ Columbia; assay type: ADME, cell-based; conditions: read-out: Ratio IC50
Summary of the method: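 Selectivity index = Vero IC₅₀ / FcB1 IC₅₀. Vero cells were grown as for P. falciparum but with 10% foetal calf serum in place of 5% human serum, exposed to increasing concentrations for 48 h, and growth read by [³H]-hypoxanthine incorporation against untreated wells (100%). Doxorubicin served as control.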

[11] = test system: Plasmodium falciparum; experiment: Antiplasmodial activity against chloroquine-resistant Plasmodium falciparum FcM29 assessed as [3H]hypoxanthine incorporation after 48 hrs; assay type: functional, organism-based; summary of the method: as §2
[12] = test system: Plasmodium vinckei petteri; experiment: Antiplasmodial activity Plasmodium vinckei petteri infected in CD mouse assessed as survival of infected mouse at 2.5 mg/kg/day, ip administered from day 0 to day 3 and measured on day 4 (reference value: 9.5 days); assay type: functional; conditions: route intraperitoneal
[13] = test system: Plasmodium vinckei petteri; experiment: Antiplasmodial activity Plasmodium vinckei petteri infected in CD mouse assessed as suppression of parasitaemia at 5 mg/kg/day, ip administered from day 0 to day 3 and measured on day 4 by Giemsa staining relative to control; assay type: functional; conditions: route intraperitoneal; summary of the method: as §1
[14] = test system: Plasmodium vinckei petteri; experiment: Antiplasmodial activity Plasmodium vinckei petteri infected in CD mouse assessed as survival of infected mouse at 5 mg/kg/day, ip administered from day 0 to day 3 and measured on day 4 (reference value: 9.5 days); assay type: functional; conditions: route intraperitoneal
[15] = test system: Plasmodium vinckei petteri; experiment: Antiplasmodial activity Plasmodium vinckei petteri infected in CD mouse assessed as suppression of parasitaemia at 2.5 mg/kg/day, ip administered from day 0 to day 3 and measured on day 4 by Giemsa staining relative to control; assay type: functional; conditions: route intraperitoneal; summary of the method: as §1

SMILES | IC50 [1] | MSD [2] | MSD [3] | inhibition in vivo at 10 mg/kg/day [4] | inhibition in vivo at 1 mg/kg/day [5] | ED50 [6] | IC50 [7] | IC50 [8] | Activity [9] | selectivity ratio [10] | IC50 [11] | MSD [12] | inhibition in vivo at 5 mg/kg/day [13] | MSD [14] | inhibition in vivo at 2.5 mg/kg/day [15]
COc1cccc2c1C(=O)c1c(O)c3c(c(O)c1C2=O)C[C@@](O)(C(=O)CO)C[C@@H]3O[C@H]1C[C@H](N)[C@H](O)[C@H](C)O1 [DOXORUBICIN] | 6400 nM |  |  |  |  |  |  |  |  |  |  |  |  |  | 
CCN(CC)CCCC(C)Nc1ccnc2cc(Cl)ccc12 (configuration not stated) [CHLOROQUINE] | > 50000 nM | >13 days | 9.5 days | 94.8% | 3.2% | 5.5 mg/kg/day |  |  |  |  |  |  |  |  | 
COc1cc2c(ccc3c4cc(OC)c(OC)cc4c[n+](C)c23)cc1O.[I-] [FAGARONINE IODIDE] | > 21000 nM | >13 days | 8.6 days | 91.5% | 4.8% | 6 mg/kg/day | 7.6 nM | 14.9 nM | Non-toxic | > 1400 | 7.4 nM | 11.5 days | 38.1% | 10.7 days | 27%
